Results from ChEMBL document CHEMBL5329147, “Synthesis of tryptanthrin appended dispiropyrrolidine oxindoles and their antibacterial evaluation” (RSC Med Chem, 2023).
Converted amounts (≈) assume the structure as drawn.

Columns and labels:
Staphylococcus aureus [1] = assay: Antibacterial activity against Staphylococcus aureus ATCC 29213 assessed as bacterial growth inhibition incubated for 18 to 24 hrs by broth microdilution method; format: functional; details: Staphylococcus aureus, ATCC 29213; time 18-24 hrs; read-out: MIC
Procedure, shortened: (§1)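 CLSI broth microdilution. Overnight starter cultures (single colony, MHBII, 37 °C, shaking 18–24 h) were diluted by OD600 to 10^6 CFU/mL in MHBII. Two-fold dilutions from […] were made from 10 mg/mL DMSO stocks, then incubated 37 °C for 18-24 h. The MIC was the lowest concentration with no visible growth. Three independent runs, duplicate samples.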

Acinetobacter baumannii = assay: Antibacterial activity against Acinetobacter baumannii BAA-1605 assessed as bacterial growth inhibition incubated for 18 to 24 hrs by broth microdilution method; format: functional; details: time 18-24 hrs; procedure, shortened: as §1
Pseudomonas aeruginosa = assay: Antibacterial activity against Pseudomonas aeruginosa ATCC 27853 assessed as bacterial growth inhibition incubated for 18 to 24 hrs by broth microdilution method; format: functional; details: time 18-24 hrs; procedure, shortened: as §1
Escherichia coli = assay: Antibacterial activity against Escherichia coli ATCC 25922 assessed as bacterial growth inhibition incubated for 18 to 24 hrs by broth microdilution method; format: functional; details: time 18-24 hrs; procedure, shortened: as §1
Klebsiella pneumoniae = assay: Antibacterial activity against Klebsiella pneumoniae BAA 1705 assessed as bacterial growth inhibition incubated for 18 to 24 hrs by broth microdilution method; format: functional; details: time 18-24 hrs; procedure, shortened: as §1
[2] = Selectivity ratio of CC50 for African green monkey Vero cells to MIC against Staphylococcus aureus ATCC 29213; format: toxicity, cell-based
Staphylococcus aureus [3] = assay: Antibacterial activity against methicillin sensitive Staphylococcus aureus ATCC 29213 assessed as bacterial growth inhibition incubated for 18 to 24 hrs by broth microdilution method; format: functional; details: time 18-24 hrs
Procedure, shortened: (§2)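 CLSI broth microdilution in MHBII; overnight starter cultures (single MHA colony, 37 °C, shaking) adjusted by OD600 to 10^6 CFU/mL. Compounds from DMSO stocks (10 mg/mL), two-fold series 64–0.5 mg/L. Incubation 37 °C, 18-24 h. MIC = lowest concentration with no visible growth. Three independent determinations, each in duplicate.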

Staphylococcus aureus [4] = assay: Antibacterial activity against methicillin resistant Staphylococcus aureus NRS 119 assessed as bacterial growth inhibition incubated for 18 to 24 hrs by broth microdilution method; format: functional; details: time 18-24 hrs; procedure, shortened: as §2
Staphylococcus aureus [5] = assay: Antibacterial activity against methicillin resistant Staphylococcus aureus NRS 129 assessed as bacterial growth inhibition incubated for 18 to 24 hrs by broth microdilution method; format: functional; details: time 18-24 hrs; procedure, shortened: as §2
Staphylococcus aureus [6] = assay: Antibacterial activity against methicillin resistant Staphylococcus aureus NRS 186 assessed as bacterial growth inhibition incubated for 18 to 24 hrs by broth microdilution method; format: functional; details: time 18-24 hrs; procedure, shortened: as §2
Staphylococcus aureus [7] = assay: Antibacterial activity against methicillin resistant Staphylococcus aureus NRS 191 assessed as bacterial growth inhibition incubated for 18 to 24 hrs by broth microdilution method; format: functional; details: time 18-24 hrs; procedure, shortened: as §2
Staphylococcus aureus [8] = assay: Antibacterial activity against methicillin resistant Staphylococcus aureus NRS 192 assessed as bacterial growth inhibition incubated for 18 to 24 hrs by broth microdilution method; format: functional; details: time 18-24 hrs; procedure, shortened: as §2
Staphylococcus aureus [9] = assay: Antibacterial activity against methicillin resistant Staphylococcus aureus NRS 193 assessed as bacterial growth inhibition incubated for 18 to 24 hrs by broth microdilution method; format: functional; details: time 18-24 hrs; procedure, shortened: as §2
Staphylococcus aureus [10] = assay: Antibacterial activity against methicillin resistant Staphylococcus aureus NRS 194 assessed as bacterial growth inhibition incubated for 18 to 24 hrs by broth microdilution method; format: functional; details: time 18-24 hrs; procedure, shortened: as §2
Staphylococcus aureus [11] = assay: Antibacterial activity against methicillin resistant Staphylococcus aureus NRS 198 assessed as bacterial growth inhibition incubated for 18 to 24 hrs by broth microdilution method; format: functional; details: time 18-24 hrs; procedure, shortened: as §2
Staphylococcus aureus [12] = assay: Antibacterial activity against vancomycin resistant Staphylococcus aureus […] 4 assessed as bacterial growth inhibition incubated for 18 to 24 hrs by broth microdilution method; format: functional; details: time 18-24 hrs; procedure, shortened: as §2
Staphylococcus aureus [13] = assay: Antibacterial activity against vancomycin resistant Staphylococcus aureus […] 12 assessed as bacterial growth inhibition incubated for 18 to 24 hrs by broth microdilution method; format: functional; details: time 18-24 hrs; procedure, shortened: as §2
Staphylococcus aureus [14] = assay: Bactericidal activity against Staphylococcus aureus ATCC 29213 assessed as reduction in bacterial load at 10 times of MIC incubated for 24 hrs by time kill analysis; format: functional
Procedure, shortened: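 Time-kill assay. ~10^6 CFU/mL in MHBII was exposed to 1X and 10X MIC, 37 °C with shaking for 24 h. Samples were taken at 0, 1, 6 and 24 h, serially diluted in PBS, plated on MHA and incubated 37 °C 18–20 h. Colonies were counted as CFU/mL survivors. Three repeats in duplicate; mean plotted.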

Staphylococcus aureus [15] = assay: Synergistic antibacterial activity against Staphylococcus aureus ATCC 29213 assessed as bacterial growth inhibition incubated for 24 hrs in presence of ceftazidime by checkerboard assay; format: functional
Procedure, shortened: (§3)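 Checkerboard in 96-well plates: two-fold serial dilutions, one agent along abscissa, partner antibiotic along ordinate. Wells received ~10⁵ CFU/mL S. aureus ATCC 29213 in MHBII. Incubation 37 °C, 24 h. ΣFIC = FIC A + FIC B, each FIC being combination MIC divided by MIC alone.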

Staphylococcus aureus [16] = assay: Synergistic antibacterial activity against Staphylococcus aureus ATCC 29213 assessed as bacterial growth inhibition incubated for 24 hrs in presence of daptomycin by checkerboard assay; format: functional; procedure, shortened: as §3
Staphylococcus aureus [17] = assay: Synergistic antibacterial activity against Staphylococcus aureus ATCC 29213 assessed as bacterial growth inhibition incubated for 24 hrs in presence of gentamycin by checkerboard assay; format: functional; procedure, shortened: as §3
Staphylococcus aureus [18] = assay: Synergistic antibacterial activity against Staphylococcus aureus ATCC 29213 assessed as bacterial growth inhibition incubated for 24 hrs in presence of levofloxacin by checkerboard assay; format: functional; procedure, shortened: as §3
Staphylococcus aureus [19] = assay: Synergistic antibacterial activity against Staphylococcus aureus ATCC 29213 assessed as bacterial growth inhibition incubated for 24 hrs in presence of linezolid by checkerboard assay; format: functional; procedure, shortened: as §3
Staphylococcus aureus [20] = assay: Synergistic antibacterial activity against Staphylococcus aureus ATCC 29213 assessed as bacterial growth inhibition incubated for 24 hrs in presence of meropenem by checkerboard assay; format: functional; procedure, shortened: as §3
Staphylococcus aureus [21] = assay: Synergistic antibacterial activity against Staphylococcus aureus ATCC 29213 assessed as bacterial growth inhibition incubated for 24 hrs in presence of minocycline by checkerboard assay; format: functional; procedure, shortened: as §3
Staphylococcus aureus [22] = assay: Synergistic antibacterial activity against Staphylococcus aureus ATCC 29213 assessed as bacterial growth inhibition incubated for 24 hrs in presence of rifampicin by checkerboard assay; format: functional; procedure, shortened: as §3
Staphylococcus aureus [23] = assay: Synergistic antibacterial activity against Staphylococcus aureus ATCC 29213 assessed as bacterial growth inhibition incubated for 24 hrs in presence of vancomycin by checkerboard assay; format: functional; procedure, shortened: as §3
Vero = assay: Cytotoxicity against African green monkey Vero cells assessed as cell viability incubated for 72 hrs by MTT assay; format: toxicity, cell-based; details: chlorocebus sabaeus
Procedure, shortened: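 MTT assay on Vero cells, ~10^3 cells/well, 37 °C, 5% CO2. Compound was added at 24 h (100-12.5 μg/mL) for 72 h, then MTT for 4 h at 37 °C. Formazan was dissolved in DMSO and read at 540 nm. CC50 was the lowest concentration giving 50% viability loss. Doxorubicin positive control; triplicate.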

Staphylococcus aureus [24] = assay: Synergistic antibacterial activity against Staphylococcus aureus ATCC 29213 assessed as fractional inhibitory concentration index incubated for 24 hrs in the presence of ceftazidime by checkerboard assay; format: functional
Procedure, shortened: (§4)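 Checkerboard in 96-well plates. The test agent was diluted two-fold along one axis and the partner antibiotic two-fold along the other, with ~10^5 CFU/mL inoculum, 37 °C for 24 h. ΣFIC = FIC A + FIC B, each FIC being the MIC in combination divided by the MIC alone.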

Staphylococcus aureus [25] = assay: Synergistic antibacterial activity against Staphylococcus aureus ATCC 29213 assessed as fractional inhibitory concentration index incubated for 24 hrs in the presence of daptomycin by checkerboard assay; format: functional; procedure, shortened: as §4
Staphylococcus aureus [26] = assay: Synergistic antibacterial activity against Staphylococcus aureus ATCC 29213 assessed as fractional inhibitory concentration index incubated for 24 hrs in the presence of gentamycin by checkerboard assay; format: functional; procedure, shortened: as §4
Staphylococcus aureus [27] = assay: Synergistic antibacterial activity against Staphylococcus aureus ATCC 29213 assessed as fractional inhibitory concentration index incubated for 24 hrs in the presence of levofloxacin by checkerboard assay; format: functional; procedure, shortened: as §4
Staphylococcus aureus [28] = assay: Synergistic antibacterial activity against Staphylococcus aureus ATCC 29213 assessed as fractional inhibitory concentration index incubated for 24 hrs in the presence of linezolid by checkerboard assay; format: functional; procedure, shortened: as §4
Staphylococcus aureus [29] = assay: Synergistic antibacterial activity against Staphylococcus aureus ATCC 29213 assessed as fractional inhibitory concentration index incubated for 24 hrs in the presence of meropenem by checkerboard assay; format: functional; procedure, shortened: as §4
Staphylococcus aureus [30] = assay: Synergistic antibacterial activity against Staphylococcus aureus ATCC 29213 assessed as fractional inhibitory concentration index incubated for 24 hrs in the presence of minocycline by checkerboard assay; format: functional; procedure, shortened: as §4
Staphylococcus aureus [31] = assay: Synergistic antibacterial activity against Staphylococcus aureus ATCC 29213 assessed as fractional inhibitory concentration index incubated for 24 hrs in the presence of rifampicin by checkerboard assay; format: functional; procedure, shortened: as §4
Staphylococcus aureus [32] = assay: Synergistic antibacterial activity against Staphylococcus aureus ATCC 29213 assessed as fractional inhibitory concentration index incubated for 24 hrs in the presence of vancomycin by checkerboard assay; format: functional; procedure, shortened: as §4

## CCN1C(=O)[C@@]2(CN(C)C3(c4cc(Br)ccc4-n4c3nc3ccccc3c4=O)C2(C#N)C#N)c2ccccc21 (stereo partly drawn)
Staphylococcus aureus [1]
  MIC: 0.125 µg/mL (≈ 0.216 µM)
Acinetobacter baumannii
  MIC: > 64 µg/mL
Pseudomonas aeruginosa
  MIC: > 64 µg/mL
Escherichia coli
  MIC: > 64 µg/mL
Klebsiella pneumoniae
  MIC: > 64 µg/mL
[2]
  selectivity ratio: 40
Staphylococcus aureus [3]
  MIC: 0.125 µg/mL (≈ 0.216 µM)
Staphylococcus aureus [4]
  MIC: 0.125 µg/mL (≈ 0.216 µM)
Staphylococcus aureus [5]
  MIC: 0.125 µg/mL (≈ 0.216 µM)
Staphylococcus aureus [6]
  MIC: 0.25 µg/mL (≈ 0.433 µM)
Staphylococcus aureus [7]
  MIC: 0.063 µg/mL (≈ 0.109 µM)
Staphylococcus aureus [8]
  MIC: 0.125 µg/mL (≈ 0.216 µM)
Staphylococcus aureus [9]
  MIC: 0.25 µg/mL (≈ 0.433 µM)
Staphylococcus aureus [10]
  MIC: 0.5 µg/mL (≈ 0.866 µM)
Staphylococcus aureus [11]
  MIC: 0.125 µg/mL (≈ 0.216 µM)
Staphylococcus aureus [12]
  MIC: 0.5 µg/mL (≈ 0.866 µM)
Staphylococcus aureus [13]
  MIC: 0.25 µg/mL (≈ 0.433 µM)
Staphylococcus aureus [14]
  Activity: Dose-Dependent Effect
Staphylococcus aureus [14]; record 2
  Activity: ~2.7 log10CFU/ml
Staphylococcus aureus [15]
  MIC: 0.25 µg/mL
Staphylococcus aureus [16]
  MIC: 0.25 µg/mL
Staphylococcus aureus [17]
  MIC: 0.25 µg/mL
Staphylococcus aureus [18]
  MIC: 0.25 µg/mL
Staphylococcus aureus [19]
  MIC: 0.25 µg/mL
Staphylococcus aureus [20]
  MIC: 0.25 µg/mL
Staphylococcus aureus [21]
  MIC: 0.25 µg/mL
Staphylococcus aureus [22]
  MIC: 0.25 µg/mL
Staphylococcus aureus [23]
  MIC: 0.25 µg/mL
Vero
  Activity: Non-Toxic
Staphylococcus aureus [24]
  FIC: 2
Staphylococcus aureus [25]
  FIC: 2
Staphylococcus aureus [26]
  FIC: 2
Staphylococcus aureus [27]
  FIC: 2
Staphylococcus aureus [28]
  FIC: 2
Staphylococcus aureus [29]
  FIC: 2
Staphylococcus aureus [30]
  FIC: 2
Staphylococcus aureus [31]
  FIC: 2
Staphylococcus aureus [32]
  FIC: 2
